Data set [1] in a line: Half life in iv dosed rat by cassette studies. Particulars: in vivo. The format is ADME, organism-based. In short, it runs like this:
(§1)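 Rat PK from intravenous cassette dosing, in which several compounds are given together in one IV administration, followed by plasma sampling to derive clearance, Vdss and elimination half-life.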

Data set [2] in a line: Half life in iv dosed dog by cassette studies. The format is ADME, organism-based, Canis lupus familiaris. Particulars: in vivo. Put shortly:
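Dog half-life from intravenous cassette dosing, with compounds co-administered IV and plasma sampled for elimination t1/2.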

A short description of data set [3]: Clearance in iv dosed rat by cassette studies. The note with it: in vivo. The format is ADME, organism-based. Put shortly: as §1
A short description of data set [4]: Volume of distribution at steady state in iv dosed rat by cassette studies. The format is ADME, organism-based. The note with it: in vivo, read-out: Vdss. In short, it runs like this:
as §1

The nature of data set [5]: AUC (infinity) in Sprague-Dawley rat at 0.5 mg/kg, iv. The format is ADME, organism-based. The note with it: plasma. On the set-up: time infinity, dose 0.5 mg/kg, route intravenous. Put shortly:
(§2)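 Single-dose pharmacokinetics in male animals, with rats being Sprague Dawley. IV dosing was 0.5 mg/kg (rat N = 2, dog N = 3). Oral dosing was 3 mg/kg (rat N = 3, dog N = 2). Plasma was sampled to derive Cmax, Tmax, AUCinf, clearance, Vdss and t1/2, and oral bioavailability (F) was calculated from the PO versus IV exposure.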

The nature of data set [6]: Clearance in Sprague-Dawley rat at 0.5 mg/kg, iv. In kind it is ADME, organism-based. On the set-up: dose 0.5 mg/kg, route intravenous. The note with it: in vivo. In short, it runs like this: as §2
Data set [7] can be described thus: Volume of distribution at steady state in Sprague-Dawley rat at 0.5 mg/kg, iv. In kind it is ADME, organism-based. Details: dose 0.5 mg/kg, route intravenous. The note with it: in vivo, read-out: Vdss. In short, it runs like this: as §2
Data set [8] is described as follows: Half life in Sprague-Dawley rat at 0.5 mg/kg, iv. In kind it is ADME, organism-based. On the set-up: dose 0.5 mg/kg, route intravenous. The note with it: in vivo. Put shortly:
as §2

Data set [9] can be described thus: Cmax in Sprague-Dawley rat at 3 mg/kg, po. The format is ADME, organism-based. The note with it: in vivo. On the set-up: dose 3 mg/kg, route oral. Put shortly: as §2
The nature of data set [10]: Tmax in Sprague-Dawley rat at 3 mg/kg, po. In kind it is ADME, organism-based. Details: dose 3 mg/kg, route oral. The note with it: in vivo. Put shortly: as §2
The nature of data set [11]: AUC (infinity) in Sprague-Dawley rat at 3 mg/kg, po. The format is ADME, organism-based. On the set-up: dose 3 mg/kg, route oral, time infinity. Particulars: plasma. Put shortly: as §2
Data set [12] can be described thus: Absolute oral bioavailability in Sprague-Dawley rat at 3 mg/kg. The note with it: in vivo. In kind it is ADME, organism-based. Put shortly: as §2
Data set [13] in a line: AUC (infinity) in Beagle dog at 0.5 mg/kg, iv. The format is ADME, organism-based, Canis lupus familiaris. On the set-up: time infinity, dose 0.5 mg/kg, route intravenous. The note with it: plasma. In short, it runs like this:
as §2

A short description of data set [14]: Clearance in Beagle dog at 0.5 mg/kg, iv. The note with it: in vivo. On the set-up: dose 0.5 mg/kg, route intravenous. The format is ADME, organism-based, Canis lupus familiaris. In short, it runs like this: as §2
A short description of data set [15]: Volume of distribution at steady state in Beagle dog at 0.5 mg/kg, iv. In kind it is ADME, organism-based, Canis lupus familiaris. On the set-up: dose 0.5 mg/kg, route intravenous. The note with it: in vivo, read-out: Vdss. Put shortly: as §2
Data set [16] can be described thus: Half life in Beagle dog at 0.5 mg/kg, iv. The format is ADME, organism-based, Canis lupus familiaris. On the set-up: dose 0.5 mg/kg, route intravenous. The note with it: in vivo. In short, it runs like this:
as §2

Data set [17] is described as follows: Cmax in Beagle dog at 3 mg/kg, po. In kind it is ADME, organism-based, Canis lupus familiaris. Details: dose 3 mg/kg, route oral. The note with it: in vivo. In short, it runs like this: as §2
Data set [18] can be described thus: Tmax in Beagle dog at 3 mg/kg, po. The note with it: in vivo. In kind it is ADME, organism-based, Canis lupus familiaris. On the set-up: dose 3 mg/kg, route oral. Put shortly:
as §2

The nature of data set [19]: AUC (infinity) in Beagle dog at 3 mg/kg, po. On the set-up: time infinity, dose 3 mg/kg, route oral. In kind it is ADME, organism-based, Canis lupus familiaris. The note with it: plasma. In short, it runs like this:
as §2

Data set [20] can be described thus: Absolute oral bioavailability in Beagle dog at 3 mg/kg. The format is ADME, organism-based, Canis lupus familiaris. Particulars: in vivo. In short, it runs like this: as §2
The nature of data set [21]: Half life in iv dosed rat by singleton studies. In kind it is ADME, organism-based. The note with it: in vivo. In short, it runs like this: (§3)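 Rat PK from intravenous singleton dosing, in which each compound is given alone IV, followed by plasma sampling to derive clearance, Vdss and elimination half-life.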
Data set [22] is described as follows: Clearance in iv dosed rat by singleton studies. Particulars: in vivo. In kind it is ADME, organism-based. Put shortly: as §3
The nature of data set [23]: Volume of distribution at steady state in iv dosed rat by singleton studies. In kind it is ADME, organism-based. The note with it: in vivo, read-out: Vdss. Put shortly:
as §3

Data set [24] is described as follows: Half life in iv dosed dog by singleton studies. Particulars: in vivo. The format is ADME, organism-based, Canis lupus familiaris. In short, it runs like this: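 Dog half-life from intravenous singleton dosing, with each compound given alone IV and plasma sampled for elimination t1/2.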

As for `O=C(Nc1ccc(-n2ccccc2=O)cn1)[C@H]1C[C@](O)(c2ccccc2C(F)(F)F)CN1C(=O)Nc1ccc(Cl)cc1`, the half-life – broadly, the time needed for the level to fall by half in the phase considered – in [1] was 1.9 h; in data set [2], 1 h. The clearance – broadly, the volume of plasma or blood freed of the substance per unit of time – in data set [3] came out at 2.89 mL/min/kg. The Vd in data set [4] stood at 0.393 L/kg.
With `O=C(Nc1ccc(-n2ccccc2=O)cn1)[C@H]1C[C@](O)(c2ccc(F)cc2)CN1C(=O)Nc1ccc(Cl)cc1`, the half-life in [1] is 1.8 h. The clearance in data set [3] is 9.44 mL/min/kg. Moreover, the Vd in [4] worked out at 1.97 L/kg.
In the case of `O=C(Nc1ccc(-n2ccccc2=O)cn1)[C@H]1C[C@](O)(c2ccc(F)c(F)c2)CN1C(=O)Nc1ccc(Cl)cc1`, the half-life in data set [1] and in [2] was 2.1 h in each case. For the same compound, the clearance in data set [3] is 13.1 mL/min/kg. The Vd in data set [4] was found to be 1.6 L/kg.
`O=C(Nc1ccc(-n2ccccc2=O)cn1)[C@H]1C[C@](O)(c2ccc(F)cc2F)CN1C(=O)Nc1ccc(Cl)cc1`: the half-life is 3.3 h in data set [1], 7.3 h in data set [2], 3.3 h in [8] and 12.6 h in data set [16]. Besides, the clearance was 7.64 mL/min/kg in data set [3], 9.5 mL/min/kg in data set [6] and 2.1 mL/min/kg in [14]. Also, the Vd in data set [4] is 1.81 L/kg; in data set [7], 2.4 L/kg; in data set [15], 2 L/kg. In addition, the AUC(0-inf) – broadly, total exposure, with the tail of the curve extrapolated – is 978 ng·h/mL in data set [5], 1010 ng·h/mL in data set [11], 4870 ng·h/mL in [13] and 6450 ng·h/mL in data set [19]. In addition, the Cmax (in general, the peak of the concentration-time curve) in [9] worked out at 236 ng/mL; in data set [17], 397 ng/mL. In addition, the Tmax (commonly the time at which the peak concentration occurs) stood at 1.7 h in data set [10] and 2 h in [18]. For the same compound, the bioavailability – broadly, dose-corrected exposure relative to a reference, in per cent – in [12] was 19%; in data set [20], 24%.
Compound `Cc1ccc([C@@]2(O)C[C@H](C(=O)Nc3ccc(-n4ccccc4=O)cn3)N(C(=O)Nc3ccc(Cl)cc3)C2)cc1` had a half-life in [1] of 1.8 h. Also, in [3], the clearance came to 10.3 mL/min/kg. For the same compound, the Vd in data set [4] was 1.58 L/kg.
In [1], `Cc1cccc([C@@]2(O)C[C@H](C(=O)Nc3ccc(-n4ccccc4=O)cn3)N(C(=O)Nc3ccc(Cl)cc3)C2)c1` showed a half-life of 1.4 h. Also, in data set [3], the clearance worked out at 6.78 mL/min/kg. Moreover, the Vd in [4] was found to be 0.438 L/kg.
Regarding `O=C(Nc1ccc(-n2ccccc2=O)cn1)[C@H]1C[C@](O)(c2ccccc2Cl)CN1C(=O)Nc1ccc(Cl)cc1`, the half-life in data set [1] is 2.9 h; in [2], 0.8 h. This compound also returned a clearance in [3] of 4.16 mL/min/kg. For the same compound, the Vd in data set [4] came to 0.923 L/kg.
On to `CO[C@@H]1C[C@H](C(=O)Nc2ccc(-n3ccccc3=O)cn2)N(C(=O)Nc2ccc(Cl)cc2)C1`, for which, in data set [1], the half-life is 2 h.
The same measure, in the same setting: the value for `CC[C@@]1(O)C[C@H](C(=O)Nc2ccc(-n3ccccc3=O)cc2F)N(C(=O)Nc2ccc(Cl)cc2)C1` was 2.4 h; that for `CCO[C@]1(CC)C[C@H](C(=O)Nc2ccc(-n3ccccc3=O)cc2F)N(C(=O)Nc2ccc(Cl)cc2)C1` was 1.4 h.
Consider `Cc1cccn(-c2ccc(NC(=O)[C@H]3C[C@@](C)(O)CN3C(=O)Nc3ccc(Cl)cc3)c(F)c2)c1=O`, for which the half-life in data set [1] was 1.6 h.
For `CO[C@]1(C)C[C@H](C(=O)Nc2ccc(-n3ccccc3=O)cc2F)N(C(=O)Nc2ccc(Cl)cc2)C1`, in data set [1], the half-life was 1.7 h.
`Cc1ccccc1[C@@]1(O)C[C@H](C(=O)Nc2ccc(-n3ccccc3=O)cn2)N(C(=O)Nc2ccc(Cl)cc2)C1` had a half-life in data set [1] of 1.3 h. This compound returned a clearance in data set [3] of 5.12 mL/min/kg. Further, in data set [4], the Vd came to 0.468 L/kg.
In [21], `O=C(Nc1ccc(-n2ccccc2=O)cc1F)[C@H]1C[C@](O)(c2ccccc2)CN1C(=O)Nc1ccc(Cl)cc1` showed a half-life of 4 h.
Take `O=C(Nc1ccc(-n2ccccc2=O)cn1)[C@H]1C[C@](O)(c2ccccc2)CN1C(=O)Nc1ccc(Cl)cc1`: the half-life in data set [1] and in data set [2] was 2.9 h each time. The compound further returned a clearance in data set [22] of 6.73 mL/min/kg. Further, the Vd in data set [23] turned out to be 1.49 L/kg.
The compound `CC[C@@]1(O)C[C@H](C(=O)Nc2ccc(-n3cccc(C)c3=O)cc2F)N(C(=O)Nc2ccc(Cl)cc2)C1` had a half-life in data set [1] of 5.2 h.
The compound `CC[C@@]1(OC)C[C@H](C(=O)Nc2ccc(-n3ccccc3=O)cc2F)N(C(=O)Nc2ccc(Cl)cc2)C1` showed a half-life in data set [1] of 1.7 h.
Turning to `CO[C@@H]1C[C@H](C(=O)Nc2ccc(-n3ccccc3=O)cc2F)N(C(=O)Nc2ccc(Cl)cc2)C1` [ERIBAXABAN], the values for the half-life in data set [1], in [21] and in [24] were 2.6 h, 2 h and 4.9 h, respectively. Also, in data set [22], the clearance amounted to 12 mL/min/kg. Besides, the Vd in data set [23] amounted to 1.1 L/kg.

The values are drawn from ChEMBL document CHEMBL1153922, “Exploration of 4,4-disubstituted pyrrolidine-1,2-dicarboxamides as potent, orally active Factor Xa inhibitors with extended duration of action” (Bioorg Med Chem, 2009).
